Where two headings read alike, the source gives them in different places.
What was measured:
Type in all cases: cell-based
HeLa cells = experiment: Antiproliferative activity, Kenacid Blue R dye binding cell survival, HeLa; conditions: Homo sapiens
Method in brief: (§1)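 Adherent cells seeded at 2,000/well (HeLa, Fem-X) or 6,000/well (LS174); compounds added 20 h later at five double-diluted concentrations (20 mM DMSO stocks, final 0–300 μM). Continuous 72 h exposure, 37 °C, 5% CO2. PBS wash, methanol/acetic acid (3:1) fixation, 0.04% Coomassie R-250 staining, A570. Survival % vs medium-only control after cell-free blank subtraction; IC50 read from survival–concentration plot.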

Fem-X cells = experiment: Antiproliferative activity, Kenacid Blue R dye binding cell survival, Fem-X; conditions: Homo sapiens, 72 h, read-out: IC50 (μM) Fem-X
Method in brief: as §1

PBMC = experiment: Cytotoxicity toward healthy peripheral blood mononuclear cells; conditions: Homo sapiens, 72 h, read-out: IC50 PBMC
Method in brief: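 Unstimulated PBMC (no mitogen) were isolated from heparinized blood of two healthy donors by Lymphoprep gradient and washed three times in Haemaccel. Seeded at 150,000/well, then dosed 2 h later in triplicate at five final concentrations. After 72 h, cells were centrifuged (10 min, 2,000 rpm), fixed in methanol/acetic acid and stained with Kenacid Blue R, and A570 was read. Survival % vs medium control, cell-free blank subtracted.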

LS174 cells = experiment: Antiproliferative activity, Kenacid Blue R dye binding cell survival, LS174; conditions: Homo sapiens, LS174, 72 h, read-out: IC50 (μM) LS174
Method in brief: as §1

K562 cells = experiment: Antiproliferative activity, Kenacid Blue R dye binding cell survival, K562; conditions: Homo sapiens, K562, 72 h, read-out: IC50 (μM) K562
Method in brief: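 K562 suspension culture in RPMI 1640 with 10% heat-inactivated FBS, 3 mM glutamine, 25 mM Hepes, pH 7.2. Seeded 3,000 cells/well and dosed 2 h later at five double-diluted concentrations (final 0–300 μM, from DMSO stocks). Exposure was 72 h at 37 °C, 5% CO2. Total protein by Kenacid Blue R (Coomassie R-250) staining, A570, blank-corrected. IC50 taken from survival % vs concentration.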

[1] = read-out: Obtained log(1/(IC50)) (converted)

SMILES	IC50 (HeLa cells; 72 h, read-out: IC50 (μM) HeLa) [µM]	IC50 (HeLa cells; [1]) [µM]	IC50 (Fem-X cells) [µM]	IC50 (PBMC) [µM]	IC50 (LS174 cells) [µM]	IC50 (K562 cells) [µM]
CC(C)(C(=O)O)C(C)(O)c1ccc(-c2ccccc2)cc1 (stereo not shown) [Compound 1, 3-Hydroxy-2,2-dimethyl-3-(4-biphenylyl)butanoic acid]	62.2	62.2	205	> 300	154	141
CC(C)(C(=O)O)C(O)(c1ccccc1)c1ccccc1 [Compound 2, 3-Hydroxy-2,2-dimethyl-3,3-diphenylpropanoic acid]	80.6	80.5				
CC(C(=O)O)C(O)c1ccccc1Cl (stereo not shown) [Compound 3, 3-Hydroxy-2-methyl-3-(2-chlorophenyl)propanoic acid]	97.2	97.3	89	> 300	93	92
CC(O)(CC(=O)O)c1ccc(-c2ccccc2)cc1 (stereo not shown) [Compound 4, 3-Hydroxy-3-(4-biphenylyl)butanoic acid]	98.7	98.6	> 200	> 300	> 200	> 200
CC(C(=O)O)C(O)(c1ccccc1)c1ccccc1 (stereo not shown) [Compound 6, 3-Hydroxy-2-methyl-3,3-diphenylpropanoic acid]	99.4	99.3				
CC(C)(C(=O)O)C(O)c1ccc(Cl)cc1 (stereo not shown) [Compound 7, 3-Hydroxy-2,2-dimethyl-3-(4-chlorophenyl)propanoic acid]	106	106	> 200	> 300	> 200	> 200
O=C(O)CC(O)c1ccccc1Cl (stereo not shown) [Compound 8, 3-Hydroxy-3-(2-chlorophenyl)propanoic acid]	118	118	> 200		> 200	> 200
CC(C)(C(=O)O)C(C)(O)c1ccccc1 (stereo not shown) [Compound 11, 3-Hydroxy-2,2-dimethyl-3-phenylbutanoic acid]	133	133		> 300		
CC(C)Cc1ccc(C(C)(O)CC(=O)O)cc1 (stereo not shown) [Compound 12, 3-Hydroxy-3(4-isobutylphenyl)butanoic acid]	151	151	> 200	> 300	> 200	> 200
CC(C)(C(=O)O)C(O)c1ccccc1 (stereo not shown) [Compound 13, 3-Hydroxy-2,2-dimethyl-3-phenylpropanoic acid]	165	165				
O=C(O)CC(O)(c1ccccc1)c1ccccc1 [Compound 14, 3-Hydroxy-3,3-diphenylpropanoic acid]	183	182				

Source: PMC3685236 (International Journal of Molecular Sciences, 2007)
